Reference: ChEMBL document CHEMBL4130594 (ACS Med Chem Lett, 2017)

Legend:
DU-145 [1] = assay: Selectivity index, ratio of IC50 for human DU145 cells under normoxic condition to IC50 for human DU145 cells under hypoxic condition; assay type: functional
How it was run: (§1)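 Hypoxia cytotoxicity ratio = IC50(air)/IC50(N2), from IC50 values after 2 h exposure of DU145 or PC-3 cells. Based on two or more independent experiments in quintuplicate.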

PC-3 [2] = assay: Cytotoxicity against human PC3 cells incubated for 2 hrs under hypoxic condition measured after 72 hrs by Alamar blue assay; assay type: functional, cell-based
How it was run: (§2)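 DU145 and PC-3 cells exposed 2 h under hypoxia (N2) or normoxia (air). IC50 determined. Mean ± SEM of two or more independent experiments, each in quintuplicate.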

PC-3 [3] = assay: Selectivity index, ratio of IC50 for human PC3 cells under normoxic condition to IC50 for human PC3 cells under hypoxic condition; assay type: functional; how it was run: as §1
DU-145 [4] = assay: Cytotoxicity against human DU145 cells incubated for 2 hrs under normoxic condition measured after 72 hrs by Alamar blue assay; assay type: functional, cell-based; how it was run: as §2
PC-3 [5] = assay: Cytotoxicity against human PC3 cells incubated for 2 hrs under normoxic condition measured after 72 hrs by Alamar blue assay; assay type: functional, cell-based; how it was run: as §2
DU-145 [6] = assay: Cytotoxicity against human DU145 cells incubated for 2 hrs under hypoxic condition measured after 72 hrs by Alamar blue assay; assay type: functional, cell-based; how it was run: as §2
[7] = Drug uptake in human PC3 cells at 100000 cpm preincubated for 2 hrs measured up to 8 hrs under normoxic condition by gamma counting analysis; assay type: ADME, cell-based; details: pc-3, 8 h
[8] = 1-octanol/phosphate buffered saline distribution coefficient, log D of the compound at 400000 cpm at pH 7.4 by gamma counting method; assay type: physicochemical
[9] = Drug uptake in human PC3 cells at 100000 cpm preincubated for 2 hrs measured up to 8 hrs under hypoxic condition by gamma counting analysis; assay type: ADME, cell-based; details: pc-3, 8 h
[10] = Drug uptake in human DU145 cells at 100000 cpm preincubated for 2 hrs measured up to 8 hrs under hypoxic condition by gamma counting analysis; assay type: ADME, cell-based; details: du-145, 8 h
[11] = Drug uptake in human DU145 cells at 100000 cpm preincubated for 2 hrs measured up to 8 hrs under normoxic condition by gamma counting analysis; assay type: ADME, cell-based; details: du-145, 8 h

Cn1c(COP(=O)(NCCBr)NCCBr)cnc1[N+](=O)[O-] [EVOFOSFAMIDE]
Ratio IC50 (DU-145 [1]): 203
IC50 (PC-3 [2]): 6.49 µM
Ratio IC50 (PC-3 [3]): 106
IC50 (DU-145 [4]): 842 µM
IC50 (PC-3 [5]): 687 µM
IC50 (DU-145 [6]): 4.14 µM

Cn1c(COP(=O)(N(CCBr)Cc2cn(Cc3ccccc3)nn2)N(CCBr)Cc2nnn(Cc3ccccc3)c2[125I])cnc1[N+](=O)[O-] (stereo unspecified)
Drug uptake [7]: 2%
logD [8]: 0.55
Drug uptake [9]: 4%
Drug uptake [10]: 4%
Drug uptake [11]: 2%
